Assay [1] addresses Cannabinoid receptor 1 (Rattus norvegicus) (UniProt P20272). The experiment in a line: Agonist activity against rat CB1 receptor expressed in superior cervical ganglion neurons assessed as increase in calcium ion current at 1 uM relative to control. The assay is classed as functional, tissue-based. In short, it runs like this: (§1)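 Rat SCG neurons nuclear-injected with N-terminally HA-tagged rat CB1 cDNA (100 ng/µL) plus EGFP marker plasmid, incubated overnight. Whole-cell voltage-clamp at 24-26 °C. Ca²⁺ current measured 10 ms into step to +5 mV, preceded by 50 ms prepulse to +80 mV. Test drug superfused alone, diluted from 10 mM DMSO stock. Current increase expressed as % of control amplitude; paired t-test.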

Assay [2] concerns the target T1, Cannabinoid receptor 1 (Homo sapiens, UniProt P21554). Nature of the assay: biochemical. The assay is classed as cell-based, HEK293.
Assay [3] concerns the target T1, Cannabinoid receptor 1. Nature of the assay: biochemical. In kind it is cell-based, HEK293. The source holds these as a separate data set.
Assay [4] addresses T1, Cannabinoid receptor 1. The experiment in a line: biochemical. The assay is classed as cell-based, HEK293. This is another data set of the same source.
Assay [5] has as its target Cannabinoid receptor 1 (Rattus norvegicus) (UniProt P20272). The experiment in a line: Antagonist activity against rat CB1 receptor expressed in superior cervical ganglion neurons assessed as block of WIN-55212-2-elicited calcium ion current inhibition at 1 uM relative to control. The assay is classed as functional, tissue-based. On the set-up: scale not given: the % may be the effect or the level left. The procedure, abridged:
(§2)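 SCG neurons from rat, nuclear-injected with HA-tagged rat CB1 cDNA, recorded after overnight incubation by whole-cell patch clamp at room temperature. Ca²⁺ currents isolated with TEA/TTX external solution and NMDG/EGTA pipette solution. WIN55,212-2 (1 µM) coapplied with test compound. Inhibition of Ca²⁺ current expressed as % of control amplitude, taken 10 ms after the step to +5 mV.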

For assay [6] the target is unchanged. The experiment in a line: Agonist activity against rat CB1 receptor expressed in superior cervical ganglion neurons assessed as increase in calcium ion current at 10 uM relative to control. The assay is classed as functional, tissue-based. In short, it runs like this: as §1
Assay [7] shares this target. The experiment in a line: Antagonist activity against rat CB1 receptor expressed in superior cervical ganglion neurons assessed as block of WIN-55212-2-elicited calcium ion current inhibition at 10 uM relative to control. The assay is classed as functional, tissue-based. Further details: scale not given: the % may be the effect or the level left. The procedure, abridged:
as §2

Cannabinoid receptor 1 (Rattus norvegicus), sequence (P20272 whole entry, the tested form may be a part): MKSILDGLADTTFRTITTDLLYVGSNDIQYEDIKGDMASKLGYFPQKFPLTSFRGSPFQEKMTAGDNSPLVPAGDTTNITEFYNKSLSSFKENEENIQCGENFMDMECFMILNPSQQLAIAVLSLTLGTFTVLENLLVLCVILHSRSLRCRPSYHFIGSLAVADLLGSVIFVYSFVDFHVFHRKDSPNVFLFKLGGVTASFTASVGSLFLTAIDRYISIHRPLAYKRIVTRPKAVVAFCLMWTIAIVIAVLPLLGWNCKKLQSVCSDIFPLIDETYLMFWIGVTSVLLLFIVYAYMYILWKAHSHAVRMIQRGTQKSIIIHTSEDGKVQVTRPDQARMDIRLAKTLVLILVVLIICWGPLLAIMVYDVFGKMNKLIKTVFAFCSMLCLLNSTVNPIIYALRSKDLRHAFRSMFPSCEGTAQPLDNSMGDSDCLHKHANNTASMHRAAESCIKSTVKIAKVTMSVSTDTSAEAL
T1 sequence (P21554 whole entry): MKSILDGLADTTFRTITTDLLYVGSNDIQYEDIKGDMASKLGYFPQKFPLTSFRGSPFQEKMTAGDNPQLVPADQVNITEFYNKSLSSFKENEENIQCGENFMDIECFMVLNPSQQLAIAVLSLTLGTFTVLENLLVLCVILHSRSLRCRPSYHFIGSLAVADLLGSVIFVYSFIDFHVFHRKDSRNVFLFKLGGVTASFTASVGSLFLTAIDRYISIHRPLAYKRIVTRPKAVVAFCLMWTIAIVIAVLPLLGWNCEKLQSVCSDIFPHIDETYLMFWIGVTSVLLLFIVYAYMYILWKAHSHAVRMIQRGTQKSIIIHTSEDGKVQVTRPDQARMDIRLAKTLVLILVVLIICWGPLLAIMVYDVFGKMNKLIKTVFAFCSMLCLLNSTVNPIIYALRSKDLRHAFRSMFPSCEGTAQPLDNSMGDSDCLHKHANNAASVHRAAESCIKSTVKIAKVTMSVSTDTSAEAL

For `Cc1c(/C=C/C2CCCCC2)nn(-c2ccc(Cl)cc2Cl)c1-c1ccc(Cl)cc1`, the values for the Activity in assay [1] and in assay [5] were 8.6% and 28.1%, respectively. Moreover, the Ki – broadly, the dissociation constant of the complex between target and ligand, obtained from inhibition or displacement – at Cannabinoid receptor 1 [2] was determined as 31.3 nM; on Cannabinoid receptor 1 [3], 60 nM; on Cannabinoid receptor 1 [4], 85 nM.

Regarding `Cc1c(C(=O)N(C)C2CCCCC2)nn(-c2ccc(Cl)cc2Cl)c1-c1ccc(Cl)cc1`, the Activity in assay [1] was 26.1%; in assay [6] it was 23.9%; in assay [7], -7%; in assay [5], -4.5%. Further, the Ki on Cannabinoid receptor 1 [2] was 30 nM; at Cannabinoid receptor 1 [3], 107 nM; at Cannabinoid receptor 1 [4] it was 54 nM.

In the case of `Cc1c(/C=C/N2CCCCC2)nn(-c2ccc(Cl)cc2Cl)c1-c1ccc(Cl)cc1`, the Activity in assay [1] was 3.2%; in assay [6], 13.9%; in assay [7] it was 0.7%; in assay [5], -2.5%. For the same compound, the Ki at Cannabinoid receptor 1 [2] amounted to 213 nM; at Cannabinoid receptor 1 [3] it was 223 nM; at Cannabinoid receptor 1 [4], 258 nM.

Take `Cc1c(/C=N/N2CCCCC2)nn(-c2ccc(Cl)cc2Cl)c1-c1ccc(Cl)cc1`: the Activity was found to be 11.5% in assay [1] and 2.6% in assay [5]. Besides, the Ki on Cannabinoid receptor 1 [2] stood at 17 nM; on Cannabinoid receptor 1 [3], 19 nM; at Cannabinoid receptor 1 [4], 57 nM.

Take `Cc1c(C(=O)NC2CCCCC2)nn(-c2ccc(Cl)cc2Cl)c1-c1ccc(Cl)cc1`: the Activity is 35.2% in assay [1] and -3.8% in assay [5]. Besides, the values for the Ki on Cannabinoid receptor 1 [2], at Cannabinoid receptor 1 [3] and at Cannabinoid receptor 1 [4] were 1.8 nM, 3.7 nM and 5 nM, respectively.

Consider `Cc1c(C(=O)NN2CCCCC2)nn(-c2ccc(Cl)cc2Cl)c1-c1ccc(Cl)cc1`, for which the Activity in assay [1] was 46.6%; in assay [5], -4.8%.

Turning to `Cc1c(C(=O)c2cccc3ccccc23)c2cccc3c2n1[C@H](CN1CCOCC1)CO3`, in assay [1], the Activity was determined as 47.1%.

Source of the values: ChEMBL document CHEMBL1137381, “Biarylpyrazole inverse agonists at the cannabinoid CB1 receptor: importance of the C-3 carboxamide oxygen/lysine3.28(192) interaction” (J Med Chem, 2006).
